Laboratory results as given in ChEMBL document CHEMBL1156019, “Synthesis and small-animal positron emission tomography evaluation of [11C]-elacridar as a radiotracer to assess the distribution of P-glycoprotein at the blood-brain barrier” (J Med Chem, 2009).
Values belong to the molecule of their own block, whether it stands above or below them.

Assays:
Blood [1] = test: Biodistribution in wild type mouse blood assessed per gram of tissue at 42 +/- 6 MBq, iv after 20 mins by gamma counting; details: in vivo
Brain [2] = test: Biodistribution in wild type mouse brain assessed per gram of tissue, iv after 18 mins; details: in vivo, 0.3 h
Brain [3] = test: Biodistribution in naive rat brain assessed per gram of tissue at 118 +/- 40 MBq, iv after 18 mins by positron emission tomography; assay type: ADME, organism-based; details: in vivo, 0.3 h
Method in brief: (§1)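 Naïve rats under 1.5-2% isoflurane with femoral artery and vein catheters; [11C]-tracer 118±40 MBq i.v. bolus over ~30 s; dynamic microPET. Scan 1: unlabeled compound 5 mg/kg i.v. at 60 min, then 90 min more acquisition; scan 2 given 2 h after unlabeled dose. Whole-brain TACs as %ID/g; arterial blood sampled serially and gamma counted. n=3, mean ± SD.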

Brain [4] = test: Biodistribution in naive rat brain assessed per gram of tissue at 118 +/- 40 MBq, iv after 0.6 mins by positron emission tomography; assay type: ADME, organism-based; details: in vivo, 0.01 h
Method in brief: as §1

Brain [5] = test: Ratio of drug level in Mdr1a/b knockout mouse brain to wild type mouse brain; assay type: ADME, tissue-based; details: in vivo
Method in brief: (§2)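 Wild-type FVB, Mdr1a/b(-/-) and Bcrp1(-/-) female mice (25-30 g), isoflurane-anesthetized and kept warm. [11C]-1 42±6 MBq i.v. bolus via tail vein, with a 60-min dynamic microPET scan started at injection. Whole-brain %ID/g read from time-activity curves at 18 min; knockout/wild-type ratios taken at 18 min; n=3; two-tailed unpaired t-test.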

Blood [6] = test: Biodistribution in naive rat blood assessed per gram of tissue at 118 +/- 40 MBq, iv after 20 mins by gamma counting; assay type: ADME, organism-based; details: in vivo
Method in brief: as §1

Blood [7] = test: Biodistribution in Mdr1a/b knockout mouse blood assessed per gram of tissue at 42 +/- 6 MBq, iv after 20 mins by gamma counting; details: in vivo
Blood [8] = test: Biodistribution in Bcrp1 knockout mouse blood assessed per gram of tissue at 42 +/- 6 MBq, iv after 20 mins by gamma counting; details: in vivo
Brain [9] = test: Biodistribution in Mdr1a/b knockout mouse brain assessed per gram of tissue, iv after 18 mins; details: in vivo, 0.3 h
Brain [10] = test: Biodistribution in Bcrp1 knockout mouse brain assessed per gram of tissue, iv after 18 mins; details: in vivo, 0.3 h
[11] = Ratio of drug level in wild type mouse brain to naive rat brain; assay type: ADME, tissue-based; details: in vivo
Method in brief: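 Whole-brain %ID/g at 18 min after i.v. [11C]-1, from dynamic PET. Wild-type female FVB mice received 42±6 MBq via tail vein. Naive rats (baseline scan, before any unlabeled compound) received 118±40 MBq via femoral vein catheter. Both groups under isoflurane; n=3 each.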

Brain [12] = test: Ratio of drug level in Bcrp1 knockout mouse brain to wild type mouse brain; assay type: ADME, tissue-based; details: in vivo
Method in brief: as §2

Brain [13] = test: Biodistribution of rat brain at 20 MBq, iv after 30 mins post-injection in presence of cyclosporine A treated before compound infusion relative to basal level; assay type: ADME, organism-based; details: in vivo, 0.5 h
Brain [14] = test: Biodistribution in naive rat brain assessed per gram of tissue at 118 +/- 40 MBq, iv administered 2 hrs after unlabeled elacridar infusion measured after 18 mins by positron emission tomography; assay type: ADME, organism-based; details: in vivo, 0.3 h
Method in brief: as §1

Brain [15] = test: Biodistribution in naive rat brain assessed per gram of tissue at 118 +/- 40 MBq, iv after 130 mins by positron emission tomography; assay type: ADME, organism-based; details: in vivo
Method in brief: as §1

Caco-2 = test: Ratio of permeability from basolateral to apical side over apical to basolateral side in human Caco-2 cells
[16] = Inhibition of P-gp-mediated [3H]daunorubicin transport in Wistar rat hepatocytes by scintillation counting; assay type: cell-based; details: hepatocyte
Rattus norvegicus = species on record: Rattus norvegicus; details: Sprague-Dawley, 10 M
Brain [17] = test: Ratio of drug level in naive rat brain at 118 +/- 40 MBq, iv administered 2 hrs after unlabeled elacridar infusion to drug level in naive rat brain at 118 +/- 40 MBq, iv administered before unlabeled elacridar infusion; assay type: ADME, organism-based; details: in vivo
Method in brief: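 Naive rats under isoflurane with femoral artery and vein catheters; n=3. Scan 1: [11C]-1 118±40 MBq i.v. bolus over about 30 s, then dynamic PET. At 60 min, unlabeled 1 (5 mg/kg) i.v. over about 20 s, then 90 min more imaging. Scan 2 run 2 h after unlabeled dose. Whole-brain %ID/g at 18 min compared as scan 2/scan 1; two-tailed paired t-test.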

Drug uptake (Blood [1]): 0.97 %ID | Drug uptake (Brain [2]): 0.72 %ID | Drug uptake (Brain [3]): 0.07 %ID | Drug uptake (Brain [4]): 0.23 %ID | Ratio (Brain [5]): 2.5 | Drug uptake (Blood [6]): 0.02 %ID | Drug uptake (Blood [7]): 0.64 %ID | Drug uptake (Blood [8]): 0.89 %ID | Drug uptake (Brain [9]): 1.8 %ID | Drug uptake (Brain [10]): 0.9 %ID | Ratio [11]: 10 | Ratio (Brain [12]): 1.3
Compound: COc1cc2c(cc1OC)CN(CCc1ccc(NC(=O)c3cccc4c(=O)c5cccc(O[11CH3])c5[nH]c34)cc1)CC2

fold change (FC) (Brain [13]): 6
Compound: [11CH3]OC(=O)c1cnc2n1CCc1ccccc1C2=C1CCN(CCc2ccc(OCc3ccc4ccccc4n3)cc2)CC1

Drug uptake (Brain [14]): 0.4 %ID | Drug uptake (Brain [15]): 0.28 %ID | Ratio (Caco-2): < 2 | Ki [16]: 35 nM | inhibition (Rattus norvegicus): 63% | Ratio (Brain [17]): 5.4
Compound: COc1cc2c(cc1OC)CN(CCc1ccc(NC(=O)c3cccc4c(=O)c5cccc(OC)c5[nH]c34)cc1)CC2
